According to ChEMBL document CHEMBL2417460, “Synthesis and biological evaluation of berberine-thiophenyl hybrids as multi-functional agents: Inhibition of acetylcholinesterase, butyrylcholinesterase, and Aβ aggregation and antioxidant activity” (Bioorg Med Chem, 2013):
Blank lines part the entries; values can stand above or below the molecule they belong to. The source made the active and inactive calls. No cut-off for these calls is given here.

Key:
[1] = Antioxidant activity assessed as ratio of umol of trolox equivalent to umol of compound after 10 mins by oxygen radical absorbance capacity-fluorescein assay; format: functional
How it was run: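 Fluorescein 300 nM final was preincubated with antioxidant for 10 min at 37 °C, then AAPH was added to 12 mM final. Fluorescence (ex 485/em 535 nm) was read every 60 s for 4 h. Samples were run at […] against a Trolox calibration and an FL+AAPH blank in phosphate buffer. Results are expressed as Trolox equivalents, with mixtures in triplicate and ≥3 independent runs.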

[2] = molecular target: Amyloid-beta precursor protein (Homo sapiens) (UniProt P05067); assay: Inhibition of amyloid beta (1-42) (unknown origin) aggregation at 20 uM after 48 hrs by thioflavin-T based fluorimetric assay relative to control
How it was run: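 HFIP-pretreated Aβ1–42 was resolubilised in 50 mM phosphate buffer, pH 7.4, and incubated at 37 °C for 48 h (50 μM final peptide) with or without compound at 20 μM. Samples were diluted into 50 mM glycine–NaOH, pH 8.0, containing thioflavin T and scanned for 300 s (ex 450/em 485 nm). Plateau values were averaged after subtracting ThT background.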

Acetylcholinesterase [3] = molecular target: T1, Acetylcholinesterase (Electrophorus electricus, UniProt O42275); assay: Inhibition of electric eel AChE using acetylthiocholine chloride as substrate preincubated for 15 mins prior to substrate addition by Ellman's method
Acetylcholinesterase [4] = molecular target: T1, Acetylcholinesterase; assay: Mixed-type inhibition of electric eel AChE using acetylthiocholine chloride as substrate by Lineweaver-Burk plot analysis
How it was run: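 Electric eel AChE was pre-incubated with inhibitor at 37 °C for 15 min in 0.1 M phosphate buffer, pH 8.0, with DTNB, then substrate was added. Absorbance at 412 nm was followed at 60 s intervals at 37 °C. Reciprocal plots of initial velocity versus substrate concentration defined the inhibition type.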

[5] = Antioxidant activity assessed as H2O2 scavenging activity measured as compound remaining at 100 uM after 72 hrs by LC/MS analysis; format: functional
[6] = Antioxidant activity assessed as H2O2 scavenging activity at 100 uM after 72 hrs by spectrophotometric analysis; format: functional
How it was run: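 Compound solution was added to H2O2 (0.1 mM) in 0.1 M phosphate buffer, pH 7.4, and incubated for 72 h at 37 °C. Phenol red (0.2 mg/mL) plus horseradish peroxidase (0.4 mg/mL) was added; after 15 min, 1 M NaOH was added and absorbance read at 610 nm. Percent H2O2 reduction = (A_H2O2 − A_sample)/A_H2O2 × 100, with the control holding acetone and no compound.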

Amyloid-beta precursor protein (Homo sapiens), sequence (P05067 whole entry): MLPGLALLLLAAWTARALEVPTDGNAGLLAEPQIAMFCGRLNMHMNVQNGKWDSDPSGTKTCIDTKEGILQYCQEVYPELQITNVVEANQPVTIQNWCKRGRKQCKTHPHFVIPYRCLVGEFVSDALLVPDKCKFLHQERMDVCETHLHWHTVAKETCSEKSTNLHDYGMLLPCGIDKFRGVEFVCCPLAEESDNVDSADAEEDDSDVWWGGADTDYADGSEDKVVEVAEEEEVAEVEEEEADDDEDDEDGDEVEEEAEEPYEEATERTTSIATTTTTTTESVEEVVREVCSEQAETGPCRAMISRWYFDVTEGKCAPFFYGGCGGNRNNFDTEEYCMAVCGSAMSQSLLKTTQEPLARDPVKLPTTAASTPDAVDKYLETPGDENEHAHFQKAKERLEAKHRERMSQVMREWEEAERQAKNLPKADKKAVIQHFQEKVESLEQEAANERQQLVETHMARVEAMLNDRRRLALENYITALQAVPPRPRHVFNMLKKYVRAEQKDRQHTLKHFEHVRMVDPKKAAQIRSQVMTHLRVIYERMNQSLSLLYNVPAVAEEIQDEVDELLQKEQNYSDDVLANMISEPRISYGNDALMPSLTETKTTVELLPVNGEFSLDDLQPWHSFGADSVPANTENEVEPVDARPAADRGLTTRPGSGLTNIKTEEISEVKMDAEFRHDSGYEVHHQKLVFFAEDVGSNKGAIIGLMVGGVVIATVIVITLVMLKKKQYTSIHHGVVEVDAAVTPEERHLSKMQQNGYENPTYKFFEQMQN
T1 sequence (O42275 whole entry): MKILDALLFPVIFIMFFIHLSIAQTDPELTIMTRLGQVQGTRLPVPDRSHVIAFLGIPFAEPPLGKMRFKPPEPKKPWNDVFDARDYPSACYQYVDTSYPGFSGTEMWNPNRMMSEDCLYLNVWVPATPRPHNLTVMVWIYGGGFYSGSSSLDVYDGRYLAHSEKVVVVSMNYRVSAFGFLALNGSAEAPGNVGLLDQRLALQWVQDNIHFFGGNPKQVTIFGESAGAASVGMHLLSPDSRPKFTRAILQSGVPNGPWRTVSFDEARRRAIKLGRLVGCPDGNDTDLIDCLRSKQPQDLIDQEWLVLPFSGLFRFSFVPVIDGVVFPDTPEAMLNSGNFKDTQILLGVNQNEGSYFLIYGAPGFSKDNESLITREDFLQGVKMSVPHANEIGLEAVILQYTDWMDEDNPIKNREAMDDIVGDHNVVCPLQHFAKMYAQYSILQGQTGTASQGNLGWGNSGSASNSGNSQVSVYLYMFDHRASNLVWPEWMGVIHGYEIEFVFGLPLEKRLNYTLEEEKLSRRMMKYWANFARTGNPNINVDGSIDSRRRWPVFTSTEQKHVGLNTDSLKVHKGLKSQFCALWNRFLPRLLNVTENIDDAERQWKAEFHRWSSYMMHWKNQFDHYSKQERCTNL

Compound: COc1ccc2cc3[n+](cc2c1OCCCSc1ccccc1)CCc1cc2c(cc1-3)OCO2
Activity [1]: 0.94 equiv
inhibition [2]: 70.6%
IC50 (Acetylcholinesterase [3]): 257 nM

Compound: COc1ccc2cc3[n+](cc2c1OCCSc1cccc(C)c1)CCc1cc2c(cc1-3)OCO2
Activity [1]: 1.32 equiv
inhibition [2]: 72.3%
IC50 (Acetylcholinesterase [3]): 207 nM

Compound: COc1ccc2cc3[n+](cc2c1OCCSc1ccc(Cl)cc1)CCc1cc2c(cc1-3)OCO2
Activity [1]: 0.82 equiv
IC50 (Acetylcholinesterase [3]): 484 nM

Compound: COc1ccc2cc3[n+](cc2c1OCCCCCCSc1ccccc1)CCc1cc2c(cc1-3)OCO2
Activity [1]: 0.77 equiv
IC50 (Acetylcholinesterase [3]): 972 nM

Compound: COc1ccccc1SCCOc1c(OC)ccc2cc3[n+](cc12)CCc1cc2c(cc1-3)OCO2
Activity [1]: 1.94 equiv
inhibition [2]: 76.8%
IC50 (Acetylcholinesterase [3]): 151 nM

Compound: COc1ccc2cc3[n+](cc2c1OCCSc1cccc(Cl)c1)CCc1cc2c(cc1-3)OCO2
Activity [1]: 0.47 equiv
IC50 (Acetylcholinesterase [3]): 233 nM

Compound: COc1ccc2cc3[n+](cc2c1OCCSc1ccc(C)cc1)CCc1cc2c(cc1-3)OCO2
Activity [1]: 1.86 equiv
inhibition [2]: 70%
IC50 (Acetylcholinesterase [3]): 299 nM

inhibition [2]: 35.5%
Compound: COc1ccc2cc3[n+](cc2c1OC)CCc1cc2c(cc1-3)OCO2
Activity [1]: 0.4 equiv

Compound: COc1ccc2cc3[n+](cc2c1OCCCCSc1ccccc1)CCc1cc2c(cc1-3)OCO2
Activity [1]: 0.95 equiv
inhibition [2]: 69.1%
IC50 (Acetylcholinesterase [3]): 192 nM

Compound: CCc1ccccc1SCCOc1c(OC)ccc2cc3[n+](cc12)CCc1cc2c(cc1-3)OCO2
Activity [1]: 1.01 equiv
inhibition [2]: 74.8%
IC50 (Acetylcholinesterase [3]): 83 nM

Compound: COc1ccc2cc3[n+](cc2c1OCCSc1ccccc1Cl)CCc1cc2c(cc1-3)OCO2
Ki (Acetylcholinesterase [4]): 18 nM
Activity [1]: 0.75 equiv
inhibition [2]: 65.1%
IC50 (Acetylcholinesterase [3]): 42 nM

Compound: COc1ccc2cc3[n+](cc2c1OCCSc1ccccc1C)CCc1cc2c(cc1-3)OCO2
Ki (Acetylcholinesterase [4]): 71 nM
Activity [1]: 1.11 equiv
inhibition [2]: 73.4%
IC50 (Acetylcholinesterase [3]): 77 nM
Activity [5]: Active
Activity [6]: Active

Compound: COc1ccc2cc3[n+](cc2c1OCCSc1ccccc1)CCc1cc2c(cc1-3)OCO2
Activity [1]: 0.89 equiv
inhibition [2]: 70.4%
IC50 (Acetylcholinesterase [3]): 177 nM

Compound: COc1ccc2cc3[n+](cc2c1OCCSc1ccccc1F)CCc1cc2c(cc1-3)OCO2
Activity [1]: 1.15 equiv
inhibition [2]: 73.3%
IC50 (Acetylcholinesterase [3]): 87 nM

inhibition [2]: 61.1%
Compound: Oc1ccc(/C=C/c2cc(O)cc(O)c2)cc1

Compound: COc1ccc2cc3[n+](cc2c1OCCCCCSc1ccccc1)CCc1cc2c(cc1-3)OCO2
Activity [1]: 0.89 equiv
IC50 (Acetylcholinesterase [3]): 543 nM
